Six molecules from ChEMBL document CHEMBL3352053, “New silibinin glyco-conjugates: synthesis and evaluation of antioxidant properties” (Bioorg Med Chem Lett, 2014) can be followed below.

A short description of data set [1]: Antioxidant activity assessed as DPPH radical scavenging activity after 10 mins. In kind it is physicochemical. In outline:
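Freshly prepared DPPH solution in test tubes; analogue solutions (1 mM–1 µM) added to a final volume of 2.25 mL. Absorbance read at 515 nm after 10 min. References prepared as 1 mM methanol stocks. IC50 calculated from at least three independent experiments.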
For orientation: DPPH is a stable violet radical that fades when it is reduced.

Data set [2] in a line: Toxicity in human MKN28 cells assessed as cell viability at 10 to 200 uM after 48 hrs by MTT assay. In kind it is cell-based, MKN-28. The conditions noted are these: read-out: Activity. In short, it runs like this: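 MKN28 cells incubated under basal conditions with compounds (10–200 µM) for 1–48 h, with serum-free medium as control. Viability read by MTT assay. Mean ± SD from three separate experiments run in duplicate.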
(In general: Tetrazolium dyes change colour on reduction, which living cells bring about.)

Data set [3] in a line: Inhibition of xanthine oxidase in human MKN28 cells assessed as inhibition of xanthine oxidase-induced cell damage by measuring cell viability at 10 to 200 uM after 48 hrs by MTT assay. In kind it is cell-based. As to conditions: mkn-28, 48 h. In short, it runs like this:
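MKN28 cells pre-incubated with compounds (10–200 µM) for 1–48 h, washed, then exposed for 2 h to xanthine (1 mM) plus xanthine oxidase to induce oxidative stress. Controls were serum-free medium alone, and serum-free medium followed by X–XO. Viability read by MTT assay. Mean ± SD from three separate experiments run in duplicate.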

Structures are written as SMILES. pIC50: −log10 of the molar value.

By pIC50 is commonly meant the IC50 on a negative log10 scale, so that one unit is a factor of ten.

As to `COc1cc([C@H]2Oc3cc(-c4oc5cc(O)cc(O)c5c(=O)c4O)ccc3O[C@@H]2CO)ccc1O`, in data set [1], the pIC50 was 4.57.

As to `COc1cc([C@H]2Oc3cc([C@H]4Oc5cc(O)cc(O)c5C(=O)[C@@H]4O)ccc3O[C@H]2COP(=O)([O-])OC2O[C@H](CO)[C@@H](O)[C@H](O)[C@H]2O)ccc1O.[Na+]` (stereo partly specified), in data set [1], the negative-log IC50 (pIC50) was 3.52. The viability at 48 h, up to 200 µM in data set [2] turned out to be 89.2%. Moreover, the Activity in data set [3] is recorded as 42.7%.

Consider `COc1cc([C@H]2Oc3cc([C@H]4Oc5cc(O)cc(O)c5C(=O)[C@@H]4O)ccc3O[C@H]2COP(=O)([O-])OC2O[C@H](CO)[C@@H](O)[C@H](O)[C@@H]2O)ccc1O.[Na+]` (stereo partly specified), for which the pIC50 in data set [1] was 3.97. In data set [2], the viability at 48 h, up to 200 µM was found to be 89.5%. The Activity in data set [3] was determined as 42.3%.

Consider `COc1cc([C@H]2Oc3cc([C@H]4Oc5cc(O)cc(O)c5C(=O)[C@@H]4O)ccc3O[C@H]2COP(=O)([O-])OC2O[C@H](CO)[C@H](O)[C@H](O)[C@H]2O)ccc1O.[Na+]` (stereo partly specified), for which, in data set [1], the pIC50 is 3.63. Further, in data set [2], the viability at 48 h, up to 200 µM is 84.1%. Further, in data set [3], the Activity is reported as 42.8%.

`COc1cc([C@H]2Oc3cc([C@H]4Oc5cc(O)cc(O)c5C(=O)[C@@H]4O)ccc3O[C@H]2COP(=O)([O-])OC2O[C@H](CO)[C@H](OC3O[C@H](CO)[C@H](O)[C@H](O)[C@H]3O)[C@H](O)[C@H]2O)ccc1O.[Na+]` (stereo partly specified): the negative logarithm of the IC50 (pIC50) in data set [1] is 3.81. The viability at 48 h, up to 200 µM in data set [2] amounted to 91.8%. The Activity in data set [3] is on record as 48.4%.

Regarding `COc1cc(C2Oc3cc([C@H]4Oc5cc(O)cc(O)c5C(=O)[C@@H]4O)ccc3OC2CO)ccc1O` (stereo partly specified) [SILIBININ], the negative-log IC50 (pIC50) in data set [1] was 3.41. Moreover, the viability at 48 h, up to 200 µM in data set [2] came to 45.3%. Moreover, the Activity in data set [3] amounted to 42.4%.
